1 molecule from ChEMBL document CHEMBL1649179, “Pharmacokinetics of LB80331 and LB80317 following oral administration of LB80380, a new antiviral agent for chronic hepatitis B (CHB), in healthy adult subjects, CHB patients, and mice” (Antimicrob Agents Chemother, 2009) can be followed below.

The structures appear in SMILES notation.

In series [1] the test system is Homo sapiens. The series can be described thus: Tmax in chronic hepatitis B virus infected patient assessed as (1-((2-amino-9H-purin-9-yl)methyl)cyclopropoxy)me at 60 mg, po qd for 4 weeks by LC-MS analysis. In kind it is ADME, organism-based. The note with it: in vivo, 672 h. The procedure, abridged:
(§1)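 Daily oral LB80380 was given to CHB patients over 4 weeks. Blood was drawn on day 1 and at steady state (weeks 2–4), predose and 0.5–24 h postdose. Plasma LB80331 (LLOQ 5 ng/ml) and LB80317 (LLOQ 10 ng/ml) were measured by LC-MS/MS after protein-precipitation extraction. Tmax was taken by noncompartmental analysis.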

The subject of series [2] is Homo sapiens. Description: Oral clearance in chronic hepatitis B virus infected patient assessed as (1-((2-amino-9H-purin-9-yl)methyl)cyclopropoxy)me at 120 mg, po qd for 4 weeks by LC-MS analysis. In kind it is ADME, organism-based. The note with it: in vivo, 672 h. The procedure, abridged:
(§2)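 Oral LB80380 was given once daily for 4 weeks to CHB patients. Plasma LB80331 was quantified by validated LC-MS/MS after protein precipitation, with stable-isotope internal standard, at baseline and steady state (weeks 2–4), 0–24 h postdose. Noncompartmental CL/F was calculated as dose (adjusted for LB80380/LB80331 molecular weights) divided by AUC (AUC0-∞ single dose; AUC0-24 steady state).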

The test system of series [3] is Homo sapiens. The series can be described thus: Cmax in chronic hepatitis B virus infected patient assessed as (1-((2-amino-9H-purin-9-yl)methyl)cyclopropoxy)me at 240 mg, po qd for 4 weeks by LC-MS analysis. The format is ADME, organism-based. The arrangement: dose 240 mg, route oral. As to conditions: in vivo, 672 h. The procedure, abridged:
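CHB patients, oral once daily for 4 weeks. Plasma sampled at steady state (weeks 2–4), predose and at 0.5, 1, 2, 3, 4, 6, 8 and 24 h postdose. LB80331 measured by validated LC-MS/MS (LLOQ 5 ng/ml) after protein precipitation with a stable-isotope internal standard. Cmax by noncompartmental analysis.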

The subject of series [4] is Plasma. The series can be described thus: Tmax in CD-1 mouse plasma assessed as (1-((2-amino-9H-purin-9-yl)methyl)cyclopropoxy)me at 30 mg/kg, po administered as single dose by LC-MS analysis. The format is ADME, organism-based. Further details: dose 30 mg/kg, route oral. The note with it: in vivo. The method, boiled down:
(§3)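 Male CD-1 mice received 30 mg/kg orally in 100% PEG 400. Plasma and snap-frozen liver were taken from 3 mice per time point at 1, 2, 4, 6, 10, 24 and 36 h. Samples were extracted with perchloric acid and neutralized with ammonium bicarbonate. Free LB80331/LB80317 was measured directly by LC-MS/MS; total, including di- and triphosphates, was measured after calf intestinal phosphatase treatment.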

Series [5] deals with Plasma. The series can be described thus: AUC (0 to infinity) in CD-1 mouse plasma assessed as (1-((2-amino-9H-purin-9-yl)methyl)cyclopropoxy)me at 30 mg/kg, po administered as single dose by LC-MS analysis. As to conditions: in vivo. The format is ADME, organism-based. The arrangement: time infinity, dose 30 mg/kg, route oral. The method, boiled down:
(§4)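 Male CD-1 mice given a single oral dose in 100% PEG 400. Samples extracted with perchloric acid and neutralized with ammonium bicarbonate. One aliquot assayed for the free analyte; the other treated with calf intestinal phosphatase to give the total including di-/triphosphates. Analysis by LC-MS/MS.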

Series [6] has as its system Liver. Description: Cmax in CD-1 mouse liver assessed as (1-((2-amino-9H-purin-9-yl)methyl)cyclopropoxy)me at 30 mg/kg, po administered as single dose by LC-MS analysis. As to conditions: in vivo. Further details: dose 30 mg/kg, route oral. In kind it is ADME, organism-based. The procedure, abridged: as §4
Series [7] concerns Liver. Description: Half life in CD-1 mouse liver assessed as (1-((2-amino-9H-purin-9-yl)methyl)cyclopropoxy)me at 30 mg/kg, po administered as single dose by LC-MS analysis. In kind it is ADME, organism-based. Further details: dose 30 mg/kg, route oral. The note with it: in vivo. The method, boiled down:
as §4

Series [8] has as its system Liver. Description: Tmax in CD-1 mouse liver assessed as di- and triphosphates of (1-((2-amino-9H-purin-9-yl)methyl)cyclopropoxy)me at 30 mg/kg, po administered as single dose by LC-MS analysis. In kind it is ADME, organism-based. Further details: dose 30 mg/kg, route oral. As to conditions: in vivo. The method, boiled down:
as §3

Series [9] deals with Liver. The series can be described thus: Cmax in CD-1 mouse liver assessed as di- and triphosphates of (1-((2-amino-9H-purin-9-yl)methyl)cyclopropoxy)me at 30 mg/kg, po administered as single dose by LC-MS analysis. The format is ADME, organism-based. As to conditions: in vivo. Further details: dose 30 mg/kg, route oral. The method, boiled down:
as §4

Series [10] relates to Liver. The series can be described thus: AUC (0 to 36 hrs) in CD-1 mouse liver assessed as di- and triphosphates of (1-((2-amino-9H-purin-9-yl)methyl)cyclopropoxy)me at 30 mg/kg, po administered as single dose by LC-MS analysis. In kind it is ADME, organism-based. Further details: time < 36 hr, dose 30 mg/kg, route oral. As to conditions: in vivo. The procedure, abridged:
as §4

For series [11], the system named is Homo sapiens. The series can be described thus: Half life in chronic hepatitis B virus infected patient assessed as (1-((2-amino-9H-purin-9-yl)methyl)cyclopropoxy)me at 30 mg, po administered as single dose by LC-MS analysis. The note with it: in vivo. The format is ADME, organism-based. The method, boiled down: (§5)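 CHB patients given LB80380 orally once daily for 4 weeks. Plasma was sampled on day 1 and at steady state (weeks 2–4), predose and 0.5, 1, 2, 3, 4, 6, 8 and 24 h postdose. LB80331 was measured by validated LC-MS/MS (LLOQ 5 ng/ml). Terminal-phase apparent t1/2 came from noncompartmental analysis and was flagged if extrapolated AUC exceeded 20% of AUC0-24.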

Series [12] has as its system Homo sapiens. The series can be described thus: Oral clearance in chronic hepatitis B virus infected patient assessed as (1-((2-amino-9H-purin-9-yl)methyl)cyclopropoxy)me at 30 mg, po administered as single dose by LC-MS analysis. As to conditions: in vivo. The format is ADME, organism-based. The method, boiled down: as §2
For series [13], the system named is Homo sapiens. Description: Cmax in chronic hepatitis B virus infected patient assessed as (1-((2-amino-9H-purin-9-yl)methyl)cyclopropoxy)me at 60 mg, po administered as single dose by LC-MS analysis. The format is ADME, organism-based. Further details: dose 60 mg, route oral. As to conditions: in vivo. The method, boiled down:
(§6)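 CHB patients (HBsAg/HBeAg positive), six per dose cohort, given a first oral dose on day 1. Plasma sampled at baseline. Analysis by validated LC-MS/MS after protein precipitation with a stable-isotope internal standard; LLOQ 5 ng/ml for LB80331. Noncompartmental analysis gives Cmax and AUC0-∞.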

In series [14] the test system is Homo sapiens. Description: Tmax in chronic hepatitis B virus infected patient assessed as (1-((2-amino-9H-purin-9-yl)methyl)cyclopropoxy)me at 60 mg, po administered as single dose by LC-MS analysis. The note with it: in vivo. The format is ADME, organism-based. The method, boiled down: as §1
Series [15] concerns Homo sapiens. The series can be described thus: Half life in chronic hepatitis B virus infected patient assessed as (1-((2-amino-9H-purin-9-yl)methyl)cyclopropoxy)me at 60 mg, po administered as single dose by LC-MS analysis. In kind it is ADME, organism-based. As to conditions: in vivo. The procedure, abridged: as §5
The subject of series [16] is Homo sapiens. The series can be described thus: AUC (0 to infinity) in chronic hepatitis B virus infected patient assessed as (1-((2-amino-9H-purin-9-yl)methyl)cyclopropoxy)me at 120 mg, po administered as single dose by LC-MS analysis. The format is ADME, organism-based, Plasma. The arrangement: dose 120 mg, time infinity, route oral. As to conditions: in vivo. The procedure, abridged:
as §6

Series [17] concerns Homo sapiens. Description: AUC (0 to infinity) in chronic hepatitis B virus infected patient assessed as (1-((2-amino-9H-purin-9-yl)methyl)cyclopropoxy)me at 240 mg, po administered as single dose by LC-MS analysis. In kind it is ADME, organism-based, Plasma. The arrangement: dose 240 mg, route oral, time infinity. The note with it: in vivo. The method, boiled down:
as §6

In series [18] the test system is Homo sapiens. Description: Cmax in chronic hepatitis B virus infected patient assessed as (1-((2-amino-9H-purin-9-yl)methyl)cyclopropoxy)me at 240 mg, po administered as single dose by LC-MS analysis. The format is ADME, organism-based. Further details: dose 240 mg, route oral. As to conditions: in vivo. The procedure, abridged:
as §6

The subject of series [19] is Homo sapiens. The series can be described thus: Tmax in chronic hepatitis B virus infected patient assessed as (1-((2-amino-9H-purin-9-yl)methyl)cyclopropoxy)me at 240 mg, po administered as single dose by LC-MS analysis. As to conditions: in vivo. In kind it is ADME, organism-based. The procedure, abridged: as §1
For series [20], the system named is Homo sapiens. Description: Half life in chronic hepatitis B virus infected patient assessed as (1-((2-amino-9H-purin-9-yl)methyl)cyclopropoxy)me at 30 mg, po qd for 4 weeks by LC-MS analysis. In kind it is ADME, organism-based. As to conditions: in vivo, 672 h. The method, boiled down: as §5
The subject of series [21] is Homo sapiens. The series can be described thus: Oral clearance in chronic hepatitis B virus infected patient assessed as (1-((2-amino-9H-purin-9-yl)methyl)cyclopropoxy)me at 30 mg, po qd for 4 weeks by LC-MS analysis. The format is ADME, organism-based. As to conditions: in vivo, 672 h. The procedure, abridged:
as §2

As usually defined, the Tmax is the time from dosing to the highest level. As a reminder, the CL/F is the apparent clearance, not corrected for the fraction that reaches the circulation. A word on the Cmax: it is the peak of the concentration-time curve. In general, AUC refers to the area under the concentration-time curve, a measure of exposure.

Consider `Nc1ncc2ncn(CC3(OCP(=O)(O)O)CC3)c2n1` [BESIFOVIR], for which the Tmax worked out at 2 h in series [1]; 1 h in [4]; 1 h in series [8]; 2 h in [14]; 2 h in series [19]. Also, the CL/F came out at 304 mL/min in [2], 288 mL/min in series [12] and 289 mL/min in [21]. Also, the Cmax in series [3] stood at 1164 ng/mL; in series [6], 44 µM; in series [9] it was 17 µM; in [13], 397 ng/mL; in [18] it was 1076 ng/mL. The AUC was determined as 17 µM·h in series [5], 64 µM·h in series [10], 4374 ng·h/mL in series [16] and 6302 ng·h/mL in series [17]. Also, the t1/2 in series [7] came to 2.8 h; in series [11], 2.5 h; in [15], 3 h; in series [20] it was 2.5 h.
